Bioassay records (PubChem BioAssay)
WT yeast gro inh = growth inhibition of WT yeast, mitochondrial fusion screen; mitochondrial fusion phenotypic screen, WT strain; inhibition, % at 10 µM; 2.1% of 190,000 active; AID 1362; in the data active means inhibition above about 58%; tested in S. cerevisiae
L major viab = inhibitors of Leishmania major promastigote growth. 9% of 200,000 active. Leishmania major promastigotes, resazurin fluorescence viability. inhibition, % at 10 µM. AID 1063; in the data active means inhibition above about 50%;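 further: promastigotes grown with compound for 44 hours at 28 °C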
Cl transport mod = modulates chloride dependent transport by human KCC2; Q9H2X9; KCC2 cells, thallium flux FluoZin-2 fluorescence; 2.2% of 190,000 active; B-score of Tl+ flux slope (higher = more flux/activation; lower = inhibition) at 10 µM;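 active means thallium flux slope and its plate-corrected score both differing from the plate sample mean at a set confidence after two filtering rounds, in either direction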;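 further: slope of fluorescence scaled to starting intensity during 10 to 20 s after thallium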
Diaphorase inh = counter-screen for diaphorase-based assays: diaphorase inhibitors and chemical oxidizers | diaphorase resazurin-to-resorufin fluorescence, NADH, 16 min; bacterial (C. kluyveri) enzyme, not human | inhibition, % at 20 µM | 0.69% of 190,000 active;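 active means primary screen inhibition at 20 µM above a set limit, cut at about 50% in these data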
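Assay system: diaphorase enzyme from Clostridium kluyveri. Quantity: enzyme working solution with 0.14 U/mL diaphorase. Schedule: reaction incubation of 16 min at room temperature. Technique: resorufin fluorescence, excitation 544 nm, emission 590 nm. Controls: No-NADH positive control and DMSO neutral control.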
ROMK mod = modulates human ROMK potassium channel activity. P48048. B-score at 10 µM. 2% of 130,000 active. Tet-inducible ROMK, thallium flux fluorescence; actives lie on both sides;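 active means signal ratio slope over the read window, or its plate-corrected B-score, at least 3 SD from the plate mean, either direction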;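 further: B-score of the F/F0 ratio slope over 7 to 12 s after thallium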
Target sequence (P48048 whole entry, looked up): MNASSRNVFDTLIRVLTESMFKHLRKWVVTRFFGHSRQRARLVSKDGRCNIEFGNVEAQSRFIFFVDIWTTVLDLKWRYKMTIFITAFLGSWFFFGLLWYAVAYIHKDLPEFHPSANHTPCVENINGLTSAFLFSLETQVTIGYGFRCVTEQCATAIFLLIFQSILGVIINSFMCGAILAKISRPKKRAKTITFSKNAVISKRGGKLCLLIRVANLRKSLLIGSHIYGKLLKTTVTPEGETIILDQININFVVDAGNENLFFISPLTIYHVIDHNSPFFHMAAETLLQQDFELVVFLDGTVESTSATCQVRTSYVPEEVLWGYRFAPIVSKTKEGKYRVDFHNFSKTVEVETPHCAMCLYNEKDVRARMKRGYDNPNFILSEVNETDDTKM
Diaphorase act = counter-screen for diaphorase-based assays: diaphorase activators and chemical reducers | activation factor at 20 µM | 0.005% of 190,000 active | Diaphorase/resazurin coupled assay, resorufin fluorescence, 16 min; active compounds read high; 1 = vehicle wells, 0 = NADH-free wells;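 active means diaphorase activity raised at least twofold by the compound at 20 µM; inactive means activation factor below 2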
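Test system: Clostridium kluyveri diaphorase, purified enzyme; input: enzyme 0.07 U/mL final; buffer or medium: 50 mM HEPES pH 7.4 with 4.542 mM MgCl2, 0.005% Tween 20; also added: 0.114 mM NADH and 0.1 mM resazurin, final amounts; schedule: 16 min enzyme reaction, ambient temperature; technique: fluorescence of resorufin, 544 nm excitation, 590 nm emission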
Of the large screens only hits and unclear results are named; the others gave an inactive call. A selection: hits, their analogues and other compounds. The true share with any hit is near 12%.

O=C(NCC(c1cccnc1)N1CCOCC1)c1ccc2c(c1)OCO2 (stereo not given)	none (no result: ROMK mod)
CCc1sc(/C=C(/C#N)C(N)=S)cc1[N+](=O)[O-]	ROMK mod -4.4
Cc1onc(-c2ccccc2)c1C(=O)N/N=C/c1cc2c(cc1Br)OCO2	L major viab 100
CSc1nc(C)cc(NC(N)=O)n1	none
CC(C)CC(=O)CC1(O)C(=O)Nc2ccccc21 (stereo not given)	none
CCc1nnc(NS(=O)(=O)c2ccc(N=Cc3c(C)[nH]n(-c4ccc(C)c(C)c4)c3=O)cc2)s1	WT yeast gro inh 63 (no result: ROMK mod)
COC(=O)c1cc(=O)n(Cc2ccc3c(c2)OCO3)c(=Nc2ccccc2)s1	L major viab 82 (no result: ROMK mod)
CCc1ccc(CNc2ccc(O)cc2)cc1	L major viab 98 (no result: ROMK mod)
Cc1ccc(Sc2ncnc3onc(C)c23)c(C)c1	WT yeast gro inh 61
CCOC(=O)c1c(NC(=O)c2cccs2)sc2c1CCN(C(=O)OCC)C2	WT yeast gro inh 63.3 (no result: ROMK mod)
O=C(Nc1ccc(Cc2ccncc2)cc1)c1ccc(S(=O)(=O)N2CCCC2)cc1	L major viab 99
COc1ccc(CSCC(=O)N/N=C/c2ccccc2O)cc1	L major viab 68
CCOC(=O)C1=C(N)OC2=C(C(=O)CCC2)C1c1cccnc1 (stereo not given)	none
Cn1c(-c2cccc([N+](=O)[O-])c2)cnc1NCc1cccc([N+](=O)[O-])c1	none
Cc1cccc(C)c1NC(=S)NC1CCCCC1	WT yeast gro inh 70 (no result: ROMK mod)
Cc1nc(NCCc2ccccc2F)c(C#N)c(C)c1[N+](=O)[O-]	none (no result: ROMK mod)
N#Cc1c2n(c3c(=O)n(Cc4ccccc4)cnc13)CCCC2	none (no result: ROMK mod)
CCOC(=O)c1sc(NC(=O)Nc2ccccc2)cc1C	L major viab 92
COc1cc2c(cc1OC)C(c1ccccc1)N(C(=O)CCl)CC2 (stereo not given)	L major viab 99 (no result: ROMK mod)
O=C(O)C1=C[C@@H](c2csc3ccccc23)C[C@@H](OCc2ccc(CO)cc2)O1	Cl transport mod -3.12 (no result: ROMK mod)
CS(=O)(=O)NCCOc1ccc(S(=O)(=O)N2CCCc3ccccc32)cc1	none (no result: ROMK mod)
CN=C(Nc1cc(Cl)ccc1Cl)SC1CC(=O)N(c2ccc(C(=O)OC)cc2)C1=O (stereo not given)	WT yeast gro inh 69 (no result: Cl transport mod, ROMK mod)
Cn1c(=O)c2c(nc(CN3CCN(C(=O)c4ccco4)CC3)n2Cc2ccccc2)n(C)c1=O	none
Cc1ccc(NC(=O)C(=O)NN=C2CCCC2)cc1C	none
COc1ccc(CN(Cc2ccc(OC)cc2)S(=O)(=O)c2ccc(-n3cnnn3)c(C)c2)cc1	none
CCN1CCN(CCOCCOc2ccccc2-c2ccccc2)CC1	L major viab 93
CCC(C)NCCOCCOc1ccc(C)cc1OC (stereo not given)	none
COC(=O)c1ccc2nc(C)c(C)nc2c1	none (no result: ROMK mod)
Cn1c(/C(C#N)=C(\O)c2ccc([N+](=O)[O-])cc2)nc2ccccc21	none
OCCN1CCN(CC(O)COc2ccc3ccccc3c2)CC1 (stereo not given)	L major viab 91 (no result: ROMK mod)
Nc1nc(N)c(Cc2ccc(Cl)cc2Cl)c(N)n1	L major viab 64
COC(=O)N/N=C/c1cn(Cc2ccccc2Cl)c2ccccc12	L major viab 75
CCN1CCCC1CNC(=O)C(=O)NC(C)c1ccccc1 (stereo not given)	none
Cc1ccc(NC(=O)NNc2cccc(Cl)n2)cc1	none (no result: ROMK mod)
CC1=CC(=O)N(c2ccc(C)cc2)C1c1ccc(Cl)cc1 (stereo not given)	L major viab 61 (no result: ROMK mod)
COc1ccc(CCNC(=O)c2ccccc2SC)cc1	none
O=C(Nc1ccc(OC(F)F)c(Cl)c1)c1ccccn1	none
CCOC(=O)C1=C(C)OC(N)=C(C(=O)OCC)C1c1cccnc1 (stereo not given)	L major viab 84.5 (no result: ROMK mod)
COc1ccc(/C=N/NC(=S)Nc2cc(S(=O)(=O)N3CCOCC3)ccc2N2CCOCC2)cc1O	L major viab 100
CCCOc1c(Br)cc(C2C3=C(CCCC3=O)N(C)C3=C2C(=O)CCC3)cc1OC	L major viab 97 (no result: ROMK mod)
CCCC(=O)OCC(=O)c1[nH]c(C)c(C(C)=O)c1C	none
Cc1ccccc1N1C(=O)CC1(C#N)c1ccc(OCc2ccccc2)cc1 (stereo not given)	none
O=[N+]([O-])c1ccc(CNC2CCCc3ccccc32)cc1 (stereo not given)	L major viab 83 (no result: Cl transport mod)
Cc1ccc(NC(=O)CN(C)C(=O)Cn2ncc(Cl)c(Cl)c2=O)cc1	L major viab 73 (no result: ROMK mod)
COc1ccc(/C=N/N2C(=N)SCC2=O)cc1	none (no result: WT yeast gro inh, L major viab, Diaphorase inh, Diaphorase act)
COCC(C)n1c(SCc2ccc(OC)c(F)c2)nc2ccccc2c1=O (stereo not given)	WT yeast gro inh 73.5, L major viab 100.3
CC1CC1C(=O)Nc1nc(-c2ccccn2)cs1 (stereo not given)	L major viab 100
Cc1ccccc1OCc1nc2ccccc2c(=O)n1/N=C/c1cn[nH]c1-c1ccc(Br)cc1	none (no result: ROMK mod)
Cc1cccc(NC(=O)CCN2CCN(C/C=C/c3ccccc3)CC2)c1	L major viab 91 (no result: ROMK mod)
COC(=O)C1C(=O)NCC1c1ccccc1 (stereo not given)	WT yeast gro inh 93.8
Cc1ccc(C)c(N(CC(=O)NCCC2=CCCCC2)S(C)(=O)=O)c1	none
CC/C(=N/O)C(=O)c1ccc(Br)cc1	none
COCCNC(=O)C(c1cccs1)N(C(=O)Cn1nnc2ccccc21)c1cccc(C(C)=O)c1 (stereo not given)	none (no result: ROMK mod)
CC(=O)Nc1cccc(-c2csc(Nc3ccc(C)cn3)n2)c1	none (no result: ROMK mod)
O=C(Nc1nnc(C2CC2)s1)C1Cc2ccccc2CN1S(=O)(=O)c1ccccc1F (stereo not given)	L major viab 100 (no result: ROMK mod)
COC(=O)[C@@]1(Cc2ccc(OC)cc2)[C@H]2c3cc(C(=O)N(C)C)n(Cc4ccc(OC(F)(F)F)cc4)c3C[C@H]2CN1C(=O)c1ccccc1	L major viab 50
CCOC(=O)c1ccc(N=c2sc(C(=O)OC)cc(=O)n2C2CC2)cc1	none (no result: Diaphorase inh, Diaphorase act)
CCOC(=O)N1CCN(CC(O)COCC2=CCC3CC2C3(C)C)CC1 (stereo not given)	L major viab 94 (no result: Cl transport mod)
CCCc1cc(C(N)=O)c(NC(=O)c2cc(C)on2)s1	L major viab 54.9
NS(=O)(=O)c1ccc(NC(=O)C(Sc2ccccc2)c2ccccc2)cc1 (stereo not given)	none (no result: ROMK mod)
CCOC(=O)c1c(NC(=O)c2cccs2)sc2c1CCCC2	none (no result: Cl transport mod)
CCCN1Cc2cccc(C(=O)Nc3ccc4c(c3)OCO4)c2C1=O	none (no result: ROMK mod)
CCOC(=O)N1CCC(NCCNC(=O)c2cccs2)CC1	L major viab 88 (no result: Cl transport mod)
CC(=O)Nc1ccc(S(=O)(=O)n2cnc3cc(C)c(C)cc32)cc1	L major viab 67
COc1ccc(/C=C(\C#N)C(=O)Nc2cc(S(=O)(=O)N3CCCCC3)ccc2N2CCCCC2)cc1	none (no result: ROMK mod)
Fc1ccc(CSc2nnc(Cc3sc(-c4ccccc4)nc3-c3ccccc3)o2)cc1	none
O=C(CSc1ccc(Cl)cc1)Nc1cccc(NC(=O)c2ccco2)c1	L major viab 97 (no result: Cl transport mod)
C=CCN(CC=C)S(=O)(=O)c1ccc(NC(=S)NC(=O)c2ccco2)cc1	Cl transport mod 8.14 (no result: ROMK mod)
Cc1cccc(OCCn2c(=O)oc3ccc(C)cc32)c1	none
